Measured values from ChEMBL document CHEMBL3352586, “Pyridyl benzamides as a novel class of potent inhibitors for the kinetoplastid Trypanosoma brucei” (J Med Chem, 2014).
Converted amounts (≈) assume the structure as drawn.

Key:
[1] = test system: Trypanosoma brucei brucei; experiment: Antimicrobial activity against bloodstream form of Trypanosoma brucei brucei 427 after 48 hrs by alamar blue assay; type: functional, organism-based; settings: Trypanosoma brucei, 427, 48 h
[2] = Selectivity index, ratio of IC50 for HEK293 cells to IC50 for Trypanosoma brucei brucei 427; type: toxicity, cell-based; settings: human, read-out: Ratio IC50
[3] = test system: Trypanosoma brucei rhodesiense; experiment: Antimicrobial activity against bloodstream form of Trypanosoma brucei rhodesiense STIB 900 after 70 hrs by alamar blue assay; type: functional, organism-based; settings: STIB 900, 70 h
Method in brief: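 Trypanosoma brucei rhodesiense STIB 900 bloodstream-form trypomastigotes, with melarsoprol as reference drug.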

Leishmania donovani = experiment: Antimicrobial activity against amastigote form of Leishmania donovani MHOM/ET/67/L82 after 70 hrs by alamar blue assay; type: functional, organism-based; settings: MHOM/ET/67/L82, 70 h
Method in brief: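 Leishmania donovani MHOM-ET-67/L82 axenic amastigotes, with miltefosine as reference drug.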

Plasmodium falciparum = experiment: Antimicrobial activity against erythrocytic stage of Plasmodium falciparum NF54 infected in human washed RBC assessed as [3H]-hypoxanthine incorporation incubated for 48 hrs prior to [3H]-hypoxanthine addition measured after 24 hrs by liquid scintillation counting analysis; type: functional, organism-based
L6 = experiment: Cytotoxicity against rat L6 cells after 70 hrs by alamar blue assay; type: cell-based; settings: L6, 70 h
Method in brief: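 Cytotoxicity on the rat skeletal myoblast L-6 strain, with podophyllotoxin as reference drug.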

Trypanosoma cruzi = experiment: Antimicrobial activity against amastigote form of Trypanosoma cruzi Tulahuen C2C4 infected in rat L6 cells after 96 hrs by microscopic analysis; settings: Tulahuen C2C4, L6, 96 h
[4] = Partition coefficient, log D of the compound at pH 7.4 by HPLC method; type: physicochemical; settings: octanol/water
Method in brief: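 Distribution coefficient at pH 7.4 was measured chromatographically.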

[5] = Kinetic solubility of the compound at 10 mg/ml at pH 2 by nephelometry; type: physicochemical; settings: buffer, read-out: Kinetic_solubility
Method in brief: (§1)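 Kinetic solubility was read by nephelometry at pH 2 and pH 6.5 and reported as μg/mL ranges.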

[6] = Kinetic solubility of the compound at 10 mg/ml at pH 6.5 by nephelometry; type: physicochemical; settings: buffer, read-out: Kinetic_solubility; method in brief: as §1
[7] = Plasma protein binding in human […] by chromatographic method; type: ADME, cell-free; settings: read-out: PPB (converted)
Method in brief: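 Human plasma protein binding was estimated by a chromatographic method.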

[8] = test system: Trypanosoma brucei brucei; experiment: Antimicrobial activity against bloodstream form of Trypanosoma brucei brucei 427 at 10 uM after 48 hrs by alamar blue assay; type: functional; settings: Trypanosoma brucei, 427, 48 h
Liver microsome = experiment: Intrinsic clearance in human liver microsomes at 1 uM after 60 mins by LC-MS analysis; type: ADME; settings: 1 h
Method in brief: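 In vitro intrinsic clearance was measured in human liver microsomes and expressed per mg protein. A hepatic extraction ratio (E_H) was predicted from the in vitro data.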

IC50 [1]	Compound	selectivity ratio [2]	inhibition at 10 µM [8]	further results
0.98 µM	Cc1ccc(C(=O)Nc2ccccn2)c(C)c1	85	–	IC50 [3]: 0.24 µM; IC50 (Leishmania donovani): > 133 µM; IC50 (Plasmodium falciparum): 93 µM; IC50 (L6): 283 µM; IC50 (Trypanosoma cruzi): 187 µM
–	Cc1ccccc1C(=O)Nc1ncccn1	–	< 10%	logD [4]: 3.9; solubility kinetic [5]: 6.3 µg/mL (≈ 29.5 µM); solubility kinetic [6]: 6.3 µg/mL (≈ 29.5 µM); fraction unbound [7]: 0.024
–	Cc1ccccc1C(=O)Nc1cccc(F)n1	–	< 10%	logD [4]: 3; solubility kinetic [5]: > 100 µg/mL; solubility kinetic [6]: > 100 µg/mL; fraction unbound [7]: 0.33; CLint (Liver microsome): 191 µL/min/mg
0.9 µM	Cc1ccnc(NC(=O)c2ccc(F)c(F)c2C)c1	93	–	IC50 [3]: 0.64 µM; IC50 (Leishmania donovani): > 113 µM; IC50 (Plasmodium falciparum): 72 µM; IC50 (L6): 223 µM; IC50 (Trypanosoma cruzi): 147 µM
3.03 µM	Cc1ccccc1C(=O)Nc1ccccn1	27.5	80%	IC50 [3]: 2.1 µM; IC50 (Leishmania donovani): 48 µM; IC50 (Plasmodium falciparum): 36 µM; IC50 (L6): 156 µM; IC50 (Trypanosoma cruzi): 152 µM
–	COc1ccc(C(=O)Nc2ccccn2)c(C)c1	–	< 10%	–
–	Cc1ccc(C)c(C(=O)Nc2ccccn2)c1	–	22%	–
–	Cc1ccccc1C(=O)Nc1cccc(O)n1	–	< 10%	–
–	COc1cccnc1NC(=O)c1ccccc1C	–	< 10%	–
–	Cc1ccccc1C(=O)Nc1ccc(C#N)cn1	–	< 10%	logD [4]: 3.9; solubility kinetic [5]: 6.3 µg/mL (≈ 26.6 µM); solubility kinetic [6]: 6.3 µg/mL (≈ 26.6 µM); fraction unbound [7]: 0.025
–	Cc1cccnc1C(=O)Nc1ccccn1	–	12%	–
3.5 µM	Cc1cccc(C(=O)Nc2ccccn2)c1C	24	–	–
–	Cc1ccccc1C(=O)Nc1cccc(Br)n1	–	< 10%	–
–	Cc1cc(NC(=O)c2ccccc2C)no1	–	< 10%	–
2.74 µM	CCc1ccccc1C(=O)Nc1ccccn1	30	–	–
–	CCCCCN(C(=O)c1ccccc1C)c1ccccn1	–	17%	–
–	Cc1ccccc1C(=O)Nc1ccc(C#CCC(C)C)cn1	–	12%	–
–	Cc1ccccc1C(=O)Nc1ccccc1	–	< 10%	–
–	Cc1cccc(F)c1C(=O)Nc1ccccn1	–	45%	–
0.1 µM	Cc1c(F)cccc1C(=O)Nc1cc(F)ccn1	851	–	–
–	O=C(Nc1ccccn1)c1ccccc1Cl	–	44%	–
–	Cc1ccccc1C(=O)Nc1cccc(C#N)n1	–	11%	–

IC50 [1]	Compound	selectivity ratio [2]	inhibition at 10 µM [8]	further results
–	Cc1ccccc1C(=O)Nc1ccc(-c2ccccc2)cn1	–	11%	–
–	O=C(Nc1ccccn1)c1ccccc1F	–	35%	–
–	Cc1ccccc1C(=O)Nc1cccc(OCC(C)C)n1	–	< 10%	–
0.53 µM	Cc1c(C(=O)Nc2cc(Cl)ccn2)ccc(F)c1F	160	–	–
9.07 µM	O=C(Nc1ccccn1)c1ccccc1	9.2	–	–
1.8 µM	Cc1ccccc1C(=O)Nc1cc(Br)ccn1	> 41	–	–
3.8 µM	COc1ccc(NC(=O)c2ccccc2C)nc1	> 22	–	logD [4]: 2.5; solubility kinetic [5]: > 100 µg/mL; solubility kinetic [6]: 12.5 µg/mL (≈ 51.6 µM); fraction unbound [7]: 0.399; CLint (Liver microsome): 23 µL/min/mg
–	Cc1ccccc1C(=O)Nc1ncccc1C	–	34%	–
–	CCC/C=C/c1ccc(NC(=O)c2ccccc2C)nc1	–	19%	–
–	Cc1ccccc1C(=O)Nc1cnccn1	–	35%	–
–	Cc1cccc(C)c1C(=O)Nc1ccccn1	–	< 10%	–
–	Cc1ccccc1C(=O)Nc1cccc(C#Cc2ccccc2)n1	–	< 10%	–
5.7 µM	Cc1c(Br)cccc1C(=O)Nc1ccccn1	15	–	–
–	Cc1ccccc1C(=O)Nc1ccccc1C#N	–	< 10%	–
7.33 µM	O=C(Nc1ccccn1)c1cccc(F)c1	11	–	–
–	Cc1ccccc1C(=O)Nc1cc[nH]n1	–	< 10%	–
2 µM	Cc1ccccc1C(=O)Nc1cc(-c2ccccc2)ccn1	31	–	IC50 [3]: 0.97 µM; IC50 (Leishmania donovani): > 124 µM; IC50 (Plasmodium falciparum): 91 µM; IC50 (L6): 70 µM; IC50 (Trypanosoma cruzi): 66 µM
–	Cc1ncccc1C(=O)Nc1ccccn1	–	21%	–
–	CCC/C=C/c1ccc(C(=O)Nc2ccccn2)c(C)c1	–	24%	–
6 µM	CCC/C=C/c1cccc(NC(=O)c2ccccc2C)n1	> 3	–	–
–	Cc1ccccc1C(=O)Nc1ccc(Cl)cn1	–	< 10%	–
–	COc1ccc(C)c(C(=O)Nc2ccccn2)c1	–	< 10%	–
